From ChEMBL document CHEMBL1250524, “Novel imidazoline compounds as partial or full agonists of D2-like dopamine receptors inspired by I2-imidazoline binding sites ligand 2-BFI” (Bioorg Med Chem, 2010)

Key:
[1] = Displacement of [3H]YM-09-151-2 from D2-like receptor in pig striatal membrane; type: cell membranes, Sus scrofa, Striatum
In short: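 Pig striatal membranes (about 200 µg protein) in Tris–HCl pH 7.4 with protease inhibitors, incubated to equilibrium (60 min, 30 °C) with 0.3 nM [3H]YM-09-151-2 and at least six compound concentrations. Nonspecific binding defined with 2.5 mM dopamine. Filtration, scintillation counting. IC50 converted to Ki by Cheng–Prusoff; 3–5 experiments in triplicate. Radioligand Kd 0.40 nM.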

[2] = Displacement of [3H]2BFI from I2 imidazoline binding site in rat brain membrane; type: cell membranes
In short: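 Rat whole-brain membranes (about 300 µg protein) incubated to equilibrium (30 min, room temperature) with 1 nM [3H]2-BFI and increasing compound concentrations in 50 mM Tris–HCl, 1 mM MgCl2, pH 7.4. Nonspecific binding defined with 10 µM BU224. Filtration, scintillation counting. At least six concentrations; IC50 converted to Ki by Cheng–Prusoff; 3–5 experiments in triplicate.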

[3] = target: T1, Adrenergic receptor alpha-2 (Rattus norvegicus, UniProt P22086+P19328+P22909); assay: Displacement of [3H]RX821002 from alpha2 adrenergic receptor in rat brain membrane; type: cell membranes
T1 sequence (P22086 whole entry): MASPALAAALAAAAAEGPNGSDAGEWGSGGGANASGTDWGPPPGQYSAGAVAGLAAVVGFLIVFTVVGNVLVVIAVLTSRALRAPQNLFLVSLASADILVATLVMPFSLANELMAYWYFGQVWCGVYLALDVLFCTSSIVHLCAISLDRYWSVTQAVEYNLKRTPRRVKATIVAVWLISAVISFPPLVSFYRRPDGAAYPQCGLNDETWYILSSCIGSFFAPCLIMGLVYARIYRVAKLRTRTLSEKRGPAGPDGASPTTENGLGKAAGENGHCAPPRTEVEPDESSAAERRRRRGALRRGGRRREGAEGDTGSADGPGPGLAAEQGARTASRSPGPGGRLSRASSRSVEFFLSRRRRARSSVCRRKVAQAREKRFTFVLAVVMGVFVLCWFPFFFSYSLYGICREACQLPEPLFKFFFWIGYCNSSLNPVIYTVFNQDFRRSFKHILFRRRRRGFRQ
T1 sequence (P19328 whole entry): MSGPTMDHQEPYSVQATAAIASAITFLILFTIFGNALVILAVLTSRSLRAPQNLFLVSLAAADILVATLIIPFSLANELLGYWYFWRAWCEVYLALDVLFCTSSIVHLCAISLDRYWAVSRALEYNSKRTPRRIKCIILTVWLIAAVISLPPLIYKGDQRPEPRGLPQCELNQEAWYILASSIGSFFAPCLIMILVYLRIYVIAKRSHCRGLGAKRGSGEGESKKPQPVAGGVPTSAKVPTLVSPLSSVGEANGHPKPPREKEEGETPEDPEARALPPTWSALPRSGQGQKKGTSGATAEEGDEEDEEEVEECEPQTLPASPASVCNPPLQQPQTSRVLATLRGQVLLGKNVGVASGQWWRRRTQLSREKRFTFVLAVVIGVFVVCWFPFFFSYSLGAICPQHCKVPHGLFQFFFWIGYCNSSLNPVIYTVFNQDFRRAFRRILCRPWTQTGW
T1 sequence (P22909 whole entry): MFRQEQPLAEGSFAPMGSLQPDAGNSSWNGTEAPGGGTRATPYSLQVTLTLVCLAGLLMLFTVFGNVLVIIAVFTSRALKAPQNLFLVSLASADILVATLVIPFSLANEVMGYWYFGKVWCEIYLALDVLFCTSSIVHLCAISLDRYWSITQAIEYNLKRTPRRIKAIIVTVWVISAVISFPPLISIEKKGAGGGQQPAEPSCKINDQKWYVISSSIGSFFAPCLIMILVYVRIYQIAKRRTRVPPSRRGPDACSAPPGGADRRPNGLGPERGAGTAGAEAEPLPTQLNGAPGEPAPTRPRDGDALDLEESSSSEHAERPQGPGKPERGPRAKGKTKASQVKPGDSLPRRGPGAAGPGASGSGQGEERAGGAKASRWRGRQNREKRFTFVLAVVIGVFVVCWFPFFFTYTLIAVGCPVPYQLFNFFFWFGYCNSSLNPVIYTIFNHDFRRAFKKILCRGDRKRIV

[4] = Agonist activity at D2-like receptor in pig striatal membrane assessed as [35S]GTPgammaS binding; type: functional, cell membranes, Sus scrofa, Striatum
In short: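 Porcine striatal membranes incubated 60 min at 30 °C in 50 mM Tris–HCl pH 7.4 with GDP, 5 mM MgCl2, 0.1 mM EDTA, 0.2 mM EGTA, 0.2 mM DTT, 150 mM NaCl, 0.2 nM [35S]GTPγS and six compound concentrations. Nonspecific binding defined with unlabeled GTPγS. Filtration, scintillation counting. EC50 by nonlinear regression, three independent experiments. Intrinsic activity set relative to dopamine %Emax = 1.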

Rattus norvegicus [5] = assay: Anxiolytic-like activity in Wistar rat assessed as ambulatory activity at 0.0149 uM/kg, icv by open field test; type: functional
In short: (§1)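 Male Wistar rats (200–225 g, 8 per group) given ip zolazepam/tiletamine anaesthesia before a cannula was implanted in the right lateral ventricle. Compound given icv at 0.0149 µM/kg; controls received physiological solution. Open field with two photocell rows: lower-row breaks counted as ambulatory episodes, upper-row breaks as rearing. Read-out is the % of episodes in the central area, mean ± SE.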

Rattus norvegicus [6] = assay: Anxiolytic-like activity in Wistar rat assessed as rearing activity at 0.0149 uM/kg, icv by open field test; type: functional; in short: as §1
[7] = Displacement of [3H]SCH23390 from dopamine D1-like receptor pig striatal membrane

SMILES	Ki [1] [µM]	Ki [2] [µM]	Ki [3] [µM]	EC50 [4] [µM]	Kd [7] [µM]	Activity (Rattus norvegicus [5]) [%]	Activity (Rattus norvegicus [6]) [%]
CCCN1CCN=C1c1cc2cc(O)c(O)cc2o1	> 100	28	10.16	–	–	–	–
CCCN1CCN=C1c1cc2ccc(O)cc2o1	13.8	2.1	1.92	13.3	–	–	–
CCCN1CCN=C1c1cc2cc(O)ccc2o1	15.8	0.7	3.64	–	–	–	–
N[C@@H](Cc1ccc(O)c(O)c1)C(=O)O [LEVODOPA]	–	–	–	–	–	5.7	2
Oc1ccc2oc(C3=NCCN3)cc2c1	> 100	0.0881	2.95	–	–	–	–
Oc1ccc2cc(C3=NCCN3Cc3ccccc3)oc2c1	5.66	5.78	2.08	5.8	–	6.3	2

The next lines start with results.

Ki [1] [µM]	Ki [2] [µM]	Ki [3] [µM]	EC50 [4] [µM]	Kd [7] [µM]	SMILES	Activity (Rattus norvegicus [5]) [%]	Activity (Rattus norvegicus [6]) [%]
5	1.1	4.39	6.3	–	Oc1ccc2oc(C3=NCCN3Cc3ccccc3)cc2c1	–	–
> 100	> 100	25.5	–	–	CCN1CCN=C1c1cc2cc(O)ccc2o1	–	–
14.5	0.076	11	5.7	–	Oc1ccc2cc(C3=NCCN3)oc2c1	–	–
> 100	–	–	–	–	CN1CCN=C1c1cc2cc(O)ccc2o1	–	–
47	0.0034	–	37.7	–	c1ccc2oc(C3=NCCN3)cc2c1	–	–
3.9	–	–	4.8	0.00133	NCCc1ccc(O)c(O)c1 [DOPAMINE]	–	–
18.5	10.4	4.43	11.9	–	Oc1cc2cc(C3=NCCN3Cc3ccccc3)oc2cc1O	–	–
> 100	5.69	24.21	–	–	Oc1cc2cc(C3=NCCN3)oc2cc1O	–	–
